# Screening results: PubChem, several laboratories
# Shown are actives, neighbours in structure and some others; about 1.8% of the full set was active somewhere.
# CXCR6 inh – CXCR6 receptor inhibitors, primary screen, cell-based, beta-arrestin, luminescence, CHO-K1 PathHunter, 1536-well | C-X-C chemokine receptor type 6 (Homo sapiens), O00574 | inhibition, % at 20 µM | actives 0.36% (n = 360,000) | AID 602244, 2012; in the data active = inhibition above about 34%, passing the limit was not always enough;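 note: antagonist mode with CXCL16 agonist at 10 nM final; 0% = 10 nM CXCL16 with DMSO and 100% = unstimulated wells without agonist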
# APJ antagonist – antagonists of human apelin receptor APJ, primary screen, CHO-K1 cells, beta-arrestin complementation, luminescence; P35414; inhibition, % at 20 µM; actives 0.32% (n = 330,000);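 active = inhibition above about 40% at 20 µM, limit read from the data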;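 note: cells challenged with 10 nM apelin-13 agonist together with compound; plate controls were apelin-13 plus DMSO wells for no effect and DMSO wells lacking apelin-13 for full effect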
# Beta2AR agonist – beta2AR agonists driving receptor internalization, primary screen, cell-based, FAP fluorogen, flow cytometry; Beta-2 adrenergic receptor (Homo sapiens), P07550; response, % (concentration not given with the values); Am2.2-beta2AR cells; actives 0.43% (n = 340,000);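 active = response above a set limit, near 3 SD of response in nonfluorescent compounds, cut at about 42% in these data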
# EBI2 block – EBI2 receptor antagonists, beta-arrestin recruitment, primary screen, cell-based, luminescence, 7a,25-OHC stimulation, uHTS | G-protein coupled receptor 183 (Homo sapiens), P32249 | 7a,25-OHC stimulated | inhibition, % at 5 µM | actives 0.81% (n = 360,000) | AID 651636, 2012; in the data active = inhibition above about 38%;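 note: enzyme fragment complementation signal reports receptor beta-arrestin coupling in cells; 0% = agonist plus DMSO wells and 100% = wells without agonist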
# CCR6 antagonist – CCR6 receptor antagonists, primary screen, cell-based, CHO-K1, luminescence, beta-arrestin, uHTS | C-C chemokine receptor type 6 (Homo sapiens), P51684 | CHO-K1 CCR6 PathHunter beta-arrestin, CCL20-stimulated | inhibition, % at 20 µM | actives 0.49% (n = 340,000);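 active = compounds whose inhibition of the agonist-driven luminescence signal at 20 µM reaches about 50%, limit read from the data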;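 note: cells stimulated with CCL20 at 14 nM final; plate controls were DMSO with CCL20 for no effect and DMSO without agonist for full effect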
# Target sequence (P51684 whole entry, looked up): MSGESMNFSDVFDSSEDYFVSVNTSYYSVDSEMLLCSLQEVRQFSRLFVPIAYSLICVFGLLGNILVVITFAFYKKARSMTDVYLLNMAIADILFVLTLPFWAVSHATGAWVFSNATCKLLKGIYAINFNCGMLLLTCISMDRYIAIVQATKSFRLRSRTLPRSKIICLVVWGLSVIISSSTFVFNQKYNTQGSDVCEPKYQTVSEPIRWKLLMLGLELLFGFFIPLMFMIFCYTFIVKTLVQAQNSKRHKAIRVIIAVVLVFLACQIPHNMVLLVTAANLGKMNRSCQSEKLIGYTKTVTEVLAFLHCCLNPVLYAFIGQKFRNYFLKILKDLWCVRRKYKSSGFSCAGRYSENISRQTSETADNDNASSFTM
# APJ agonist – agonists of human apelin receptor APJ, primary screen, CHO-K1 cells, PathHunter beta-arrestin, luminescence | actives 0.11% (n = 330,000) | P35414 | 0% DMSO wells, 100% apelin | activation, % at 20 µM;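 active = activation more than six SD over the plate average, tested at 20 µM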;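 note: 0% = DMSO alone and 100% = apelin-13 at 10 nM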
#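 Assay system: CHO-K1 cells stably expressing ProLink-tagged human APJ and arrestin–beta-gal acceptor. Compound dosing: 20 µM single point, 1% DMSO. Times: 16-18 h seeding, 90 min dark compound exposure, 60 min detection. Detection: beta-gal luminescence. Evaluation: APJ–arrestin association signal. Controls: negative DMSO alone, positive Apelin-13 at 10 nM.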
# CXCR6 confirm – CXCR6 receptor antagonists, confirmation, cell-based, single concentration, beta-arrestin, luminescence. actives 65% (n = 700). CHO-K1 CXCR6 PathHunter beta-arrestin. inhibition, % at 20 µM. shares compounds with CXCR6 inh;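 active = mean inhibition over four retests above 40%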;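 note: receptor stimulated with 10 nM CXCL16 agonist; beta-galactosidase fragment complementation upon beta-arrestin recruitment to receptor; plate controls were CXCL16 plus DMSO for no effect and DMSO without CXCL16 for full effect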
# The depositor's hits bear a star; x = not tested or not shown.
SMILES,CXCR6 inh,APJ antagonist,Beta2AR agonist,EBI2 block,CCR6 antagonist,APJ agonist,CXCR6 confirm
CCCCCCNC(=O)CNC(=S)N(Cc1cccs1)C1CCCCC1,-6,-18,1,6,14,-2,x
NS(=O)(=O)c1ccc(CCNC(=O)CCNC(=O)c2ccco2)cc1,2,2,-3,5,6,0,x
C[C@@H](NC(=O)[C@@H]1CCCN1C(=O)[C@@H]1CCCN1C(=O)c1cccs1)c1ccccc1,-4,x,x,1,x,x,x
Cc1ccc(C(=O)OCC(=O)Nc2ccccc2)cc1NC(=O)c1ccco1,-4,17,11,3,10,-2,x
COC(=O)c1ccc(CCc2cc(O)c(Br)cc2O)cc1,55*,x,15,1,x,x,49*
Cc1ccc(NC(=O)C2=C(c3ccccc3)S(=O)(=O)CCS2(=O)=O)cc1,48*,21,53*,24,x,5,53*
CCCC(C)Sc1nc2c([nH]1)c(=S)n(C)c(=O)n2C (centres undefined),42*,x,4,2,40,x,16
CC(NC(=O)CCC(=O)NCc1ccc(F)cc1)c1ccccc1 (centres undefined),80*,-9,-11,7,18,-3,-4
O=C(Cc1ccsc1)N1CCN(S(=O)(=O)c2ccccc2F)CC1,4,9,5,-14,8,0,x
Oc1c(Br)cc(Br)cc1C=NCc1ccccc1,41*,6,18,3,21,-4,51*
CCOc1ccc(C(=O)N/N=C/c2cccc3cccnc23)cc1,56*,25,17,2,x,-3,64*
COc1ccc(Cc2ccccc2C(=O)O)cc1,-7,x,-3,-3,9,x,x
COc1ccc2nc(-n3c(O)c(C4=c5ccccc5=NC4=O)[nH]c3=S)sc2c1,64*,x,14,1,78*,x,52*
COc1cc(/C=C/C(=O)c2ccc(C)c([N+](=O)[O-])c2)cc(OC)c1O,43*,38,22,25,68*,-6,55*
O=C(O)Cc1cn(Cc2ccc(F)cc2)c2ccccc12,14,9,7,-6,16,-3,x
Cc1ccc(/C(O)=C/C(=O)C(=O)NC23CC4CC(CC(C4)C2)C3)cc1,53*,28,-2,-4,70*,-16,39
CCS(=O)(=O)N1CCN(S(=O)(=O)c2ccccc2[N+](=O)[O-])CC1,-6,1,-4,-8,-8,-1,x
O=C1CC(C(=O)Nc2ccccc2)C2(CCCCC2)O1 (centres undefined),-1,6,-8,-6,-10,-2,x
CCCCCCSc1cccc(-c2nc3ccc(Cl)cn3c2NCc2ccccc2)c1,11,-8,-4,15,24,-4,x
O=S(=O)(/C=C/C=C/S(=O)(=O)c1ccccc1)c1ccccc1,70*,x,29,54*,89*,x,67*
O=C(CCNC(=O)c1ccco1)NCCc1ccc(Cl)cc1,40*,7,-12,8,8,-2,17
O=C(Nc1ccccc1N1CCCC1)C1CCN(C(=O)c2ccc(Cl)cc2)CC1,-5,22,7,32,11,-6,x
Cn1cc(CNC(=O)C2CCCCC2)cn1,43*,-18,-2,1,2,-6,7
Cc1ccc2c(Cl)cc(Cl)c(O)c2n1,49*,x,14,30,97*,x,70*
CC(Oc1cccc(Cl)c1)C(=O)Nc1nc(-c2ccccn2)cs1 (centres undefined),70*,30,1,-1,87*,-11,78*
